The M2OR odorant receptor database

Experiments:
Conditions in all cases: stereoisomer not certain
OR2M3 D11N = system: OR2M3 D11N
Method in brief: (§1)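 Each receptor–molecule pair is labelled responsive or non-responsive (inactive) according to whether the original authors judged the measured signal statistically different from baseline. The data were taken from the main text and supplementary material of published papers and checked for typos and inconsistencies. Assay methods differed by source, with transient luciferase assays in mammalian cell lines being common.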

OR2M3 I13L A33G M144T = system: OR2M3 I13L A33G M144T
Method in brief: as §1

OR2M3 I13L A33G R266H = system: OR2M3 I13L A33G R266H
Method in brief: as §1

OR2M3 I13L A33G = system: OR2M3 I13L A33G
Method in brief: as §1

OR2M3 I13L M144T = system: OR2M3 I13L M144T
Method in brief: as §1

OR2M3 I13L = system: OR2M3 I13L
OR2M3 I13L, sequence (as listed by the source, stated change not applied): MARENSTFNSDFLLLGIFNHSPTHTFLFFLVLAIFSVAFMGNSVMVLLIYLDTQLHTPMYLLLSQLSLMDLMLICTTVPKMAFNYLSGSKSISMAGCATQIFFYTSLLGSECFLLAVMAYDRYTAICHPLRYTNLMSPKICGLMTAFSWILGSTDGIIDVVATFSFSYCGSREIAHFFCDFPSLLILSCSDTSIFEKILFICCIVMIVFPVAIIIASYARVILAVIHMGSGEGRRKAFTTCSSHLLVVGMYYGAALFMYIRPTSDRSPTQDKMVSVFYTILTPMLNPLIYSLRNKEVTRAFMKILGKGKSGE
Method in brief: as §1

OR2M3 I198V = system: OR2M3 I198V
OR2M3 I198V, sequence (as listed by the source, stated change not applied): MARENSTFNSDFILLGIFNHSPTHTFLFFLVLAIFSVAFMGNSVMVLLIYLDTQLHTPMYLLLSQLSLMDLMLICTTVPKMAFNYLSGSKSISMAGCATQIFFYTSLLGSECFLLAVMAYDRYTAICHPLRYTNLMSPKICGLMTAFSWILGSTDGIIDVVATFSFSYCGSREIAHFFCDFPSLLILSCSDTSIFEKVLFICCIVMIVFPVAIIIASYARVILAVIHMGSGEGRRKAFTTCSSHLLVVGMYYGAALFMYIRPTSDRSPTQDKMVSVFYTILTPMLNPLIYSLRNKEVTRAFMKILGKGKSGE
Method in brief: as §1

OR2M3 I289N = system: OR2M3 I289N
OR2M3 I289N, sequence (as listed by the source, stated change not applied): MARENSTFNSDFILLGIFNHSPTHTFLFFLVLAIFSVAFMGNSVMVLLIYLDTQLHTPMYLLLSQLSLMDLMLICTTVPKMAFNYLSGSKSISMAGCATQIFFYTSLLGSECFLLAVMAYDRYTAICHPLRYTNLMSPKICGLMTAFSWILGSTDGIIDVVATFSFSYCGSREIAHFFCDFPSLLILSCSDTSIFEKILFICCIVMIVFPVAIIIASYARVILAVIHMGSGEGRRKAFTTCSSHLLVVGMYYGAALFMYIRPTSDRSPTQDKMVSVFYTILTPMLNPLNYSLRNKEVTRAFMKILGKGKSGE
Method in brief: as §1

OR2M3 L63F = system: OR2M3 L63F
OR2M3 L63F, sequence (as listed by the source, stated change not applied): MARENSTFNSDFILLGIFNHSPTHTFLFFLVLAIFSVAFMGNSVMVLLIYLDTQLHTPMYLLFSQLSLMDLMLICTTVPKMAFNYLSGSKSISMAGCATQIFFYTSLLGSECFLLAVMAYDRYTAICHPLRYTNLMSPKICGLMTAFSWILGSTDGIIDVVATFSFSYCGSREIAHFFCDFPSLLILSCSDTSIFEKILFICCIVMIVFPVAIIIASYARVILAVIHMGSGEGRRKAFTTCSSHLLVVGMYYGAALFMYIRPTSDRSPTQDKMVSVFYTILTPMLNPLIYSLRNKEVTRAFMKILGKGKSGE
Method in brief: as §1

OR2M3 M144T = system: OR2M3 M144T
OR2M3 M144T, sequence (as listed by the source, stated change not applied): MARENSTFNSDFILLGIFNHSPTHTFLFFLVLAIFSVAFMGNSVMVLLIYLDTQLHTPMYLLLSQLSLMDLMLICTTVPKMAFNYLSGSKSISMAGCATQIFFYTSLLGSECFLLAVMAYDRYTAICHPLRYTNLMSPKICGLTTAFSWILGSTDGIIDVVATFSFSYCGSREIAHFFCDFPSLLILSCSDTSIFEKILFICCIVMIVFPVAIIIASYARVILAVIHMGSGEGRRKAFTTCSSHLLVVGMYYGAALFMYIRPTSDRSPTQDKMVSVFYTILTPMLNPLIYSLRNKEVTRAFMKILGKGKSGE
Method in brief: as §1
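Also: active if original authors judged signal statistically different from baseline.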

OR2M3 D11N, sequence (as listed by the source, stated change not applied): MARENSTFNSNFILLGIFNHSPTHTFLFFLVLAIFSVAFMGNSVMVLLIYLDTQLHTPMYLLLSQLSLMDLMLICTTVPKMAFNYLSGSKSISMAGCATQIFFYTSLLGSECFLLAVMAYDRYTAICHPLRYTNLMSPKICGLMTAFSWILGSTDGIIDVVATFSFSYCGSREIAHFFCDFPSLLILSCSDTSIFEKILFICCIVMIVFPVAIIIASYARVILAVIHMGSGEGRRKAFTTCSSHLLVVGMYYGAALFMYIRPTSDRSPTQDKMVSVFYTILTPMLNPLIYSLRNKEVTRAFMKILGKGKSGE

CCC(S)C(C)CO (stereo not given)
odorant receptor agonist call (OR2M3 D11N): active
odorant receptor agonist call (OR2M3 I13L A33G M144T): inactive
odorant receptor agonist call (OR2M3 I13L A33G R266H): active
odorant receptor agonist call (OR2M3 I13L A33G): active
odorant receptor agonist call (OR2M3 I13L M144T): active
odorant receptor agonist call (OR2M3 I13L): active
odorant receptor agonist call (OR2M3 I198V): active
odorant receptor agonist call (OR2M3 I289N): inactive
odorant receptor agonist call (OR2M3 L63F): inactive
odorant receptor agonist call (OR2M3 M144T): active
